Experimental findings from publication PMC9049141 (RSC Advances, 2020) are described below.

One data set deals with HSA (Homo sapiens, UniProt P02768). Put plainly: Albumin binding affinity by surface plasmon resonance. To be noted: for k a / k d: SPR, BIAcoT200 system, HSA; for Kd: human, HSA (human serum albumin), surface plasmon resonance.
Data set [1] in a line: Plasma stability test in human plasma with or without HSA. Type of data set: in vitro ADME. The method, boiled down:
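Albumin-depleted human plasma was prepared with a blue-dye albumin removal kit. Test peptides at a final 1 mg L−1 were incubated at 37 °C in human plasma with or without HSA. Samples were taken at time points from 0 to 144 h and analysed by LC-MS/MS.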

Where [2] appears, read: human plasma without albumin (HSA-free).

Square brackets hold non-standard residues; d marks the D form. Ends that are not written are not given here. * marks the point of attachment. FITC = O=C1OC2(c3ccc(O)cc3Oc3cc(O)ccc32)c2ccc(NC(=S)*)cc21; Stearoyl = CCCCCCCCCCCCCCCCCC(=O)*; Palmitoyl = CCCCCCCCCCCCCCCC(=O)*; Myristoyl = CCCCCCCCCCCCCC(=O)*; Aib = CC(C)(N)C(=O)O; Ahx = NCCCCCC(=O)O

Sequence of HSA (P02768 25-609): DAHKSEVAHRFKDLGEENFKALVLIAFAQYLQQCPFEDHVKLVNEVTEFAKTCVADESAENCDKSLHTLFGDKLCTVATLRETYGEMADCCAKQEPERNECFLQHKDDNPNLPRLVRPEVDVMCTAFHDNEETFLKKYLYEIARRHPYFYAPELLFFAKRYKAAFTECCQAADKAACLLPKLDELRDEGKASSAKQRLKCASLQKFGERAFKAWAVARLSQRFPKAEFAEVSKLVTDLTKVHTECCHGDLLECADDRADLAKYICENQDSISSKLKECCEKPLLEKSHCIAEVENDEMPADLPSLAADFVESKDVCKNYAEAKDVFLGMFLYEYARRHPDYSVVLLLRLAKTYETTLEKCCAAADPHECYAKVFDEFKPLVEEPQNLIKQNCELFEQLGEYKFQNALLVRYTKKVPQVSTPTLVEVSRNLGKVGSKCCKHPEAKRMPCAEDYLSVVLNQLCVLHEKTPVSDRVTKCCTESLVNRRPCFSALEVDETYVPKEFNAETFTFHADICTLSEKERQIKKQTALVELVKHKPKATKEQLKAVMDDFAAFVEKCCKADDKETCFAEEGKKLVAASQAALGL

The Kd is the concentration at which binding is half-saturated. Low readings indicate tighter binding, high ones weaker binding. Turning to “{FITC-Ahx}-EK(Palmitoyl)YEEYEGGGGSGGGGSFNPRH[Aib]EGTFTSDVSSYLEGQAAKEFIAWLVKGRG (N-terminus assumed) [PES05]”, on HSA, the k a was 8900 M⁻¹ s⁻¹; the k d came to 0.0722 s⁻¹; the affinity, expressed as Kd, was 8.11 µM.

Usually half-life stands for the time needed for the level to fall by half in the phase considered. Read a high half-life as slow loss. At HSA, “{FITC-Ahx}-EYEEK(Myristoyl)YEGGGGSGGGGSFNPRH[Aib]EGTFTSDVSSYLEGQAAKEFIAWLVKGRG (N-terminus assumed) [PES13]” had a k a of 11000 M⁻¹ s⁻¹, a k d of 0.00422 s⁻¹ and a Kd of 0.383 µM. The substance further had a half-life at 1 mg L^−1 in data set [1] (human plasma with HSA) of 68.7 h. This substance gave a half-life at 1 mg L^−1 in data set [1] (setting [2]) of 64.4 h.

On HSA, “{FITC-Ahx}-EYK(Palmitoyl)EEYEGGGGSGGGGSFNPRH[Aib]EGTFTSDVSSYLEGQAAKEFIAWLVKGRG (N-terminus assumed) [PES08]” gave a k a of 26700 M⁻¹ s⁻¹, a k d of 0.0942 s⁻¹ and a Kd of 3.53 µM.

On HSA, “{FITC-Ahx}-EK(Stearoyl)YEEYEGGGGSGGGGSFNPRH[Aib]EGTFTSDVSSYLEGQAAKEFIAWLVKGRG (N-terminus assumed) [PES06]” showed a k a of 18800 M⁻¹ s⁻¹, a k d of 0.0922 s⁻¹ and a Kd of 4.9 µM.

For the substance “{FITC-Ahx}-EYEK(Stearoyl)EYEGGGGSGGGGSFNPRH[Aib]EGTFTSDVSSYLEGQAAKEFIAWLVKGRG (N-terminus assumed) [PES12]”, on HSA, the k a was 21700 M⁻¹ s⁻¹, the k d came out at 0.0531 s⁻¹ and binding was characterised by a dissociation constant (Kd) of 2.45 µM.

Regarding “{FITC-Ahx}-EYEEYEK(Palmitoyl)GGGGSGGGGSFNPRH[Aib]EGTFTSDVSSYLEGQAAKEFIAWLVKGRG (N-terminus assumed) [PES20]”, at HSA, the k a was determined as 3180 M⁻¹ s⁻¹; the k d worked out at 0.0534 s⁻¹; the affinity, expressed as Kd, was 16.8 µM.

On HSA, “{FITC-Ahx}-EYK(Stearoyl)EEYEGGGGSGGGGSFNPRH[Aib]EGTFTSDVSSYLEGQAAKEFIAWLVKGRG (N-terminus assumed) [PES09]” had a k a of 12100 M⁻¹ s⁻¹, a k d of 0.0531 s⁻¹ and a dissociation constant (Kd) of 4.32 µM.

As to “{FITC-Ahx}-EYK(Myristoyl)EEYEGGGGSGGGGSFNPRH[Aib]EGTFTSDVSSYLEGQAAKEFIAWLVKGRG (N-terminus assumed) [PES07]”, at HSA, the k a came to 8240 M⁻¹ s⁻¹, the k d was 0.0632 s⁻¹ and binding was put at a Kd of 7.61 µM.

As for “{FITC-Ahx}-EYEK(Myristoyl)EYEGGGGSGGGGSFNPRH[Aib]EGTFTSDVSSYLEGQAAKEFIAWLVKGRG (N-terminus assumed) [PES10]”, on HSA, the k a was determined as 12900 M⁻¹ s⁻¹, the k d was 0.0328 s⁻¹ and the Kd came out at 2.54 µM.

“{FITC-Ahx}-EYEEYEK(Stearoyl)GGGGSGGGGSFNPRH[Aib]EGTFTSDVSSYLEGQAAKEFIAWLVKGRG (N-terminus assumed) [PES21]”: on HSA, the k a came out at 11400 M⁻¹ s⁻¹, the k d amounted to 0.036 s⁻¹ and binding was characterised by a dissociation constant (Kd) of 3.16 µM.

On HSA, “{FITC-Ahx}-EYEK(Palmitoyl)EYEGGGGSGGGGSFNPRH[Aib]EGTFTSDVSSYLEGQAAKEFIAWLVKGRG (N-terminus assumed) [PES11]” yielded a k a of 8380 M⁻¹ s⁻¹, a k d of 0.0782 s⁻¹ and a Kd of 9.33 µM.

On HSA, “{FITC-Ahx}-EYEEYK(Myristoyl)EGGGGSGGGGSFNPRH[Aib]EGTFTSDVSSYLEGQAAKEFIAWLVKGRG (N-terminus assumed) [PES16]” registered a k a of 11000 M⁻¹ s⁻¹, a k d of 0.0192 s⁻¹ and a Kd of 1.74 µM.

At HSA, “{FITC-Ahx}-K(Myristoyl)EYEEYEGGGGSGGGGSFNPRH[Aib]EGTFTSDVSSYLEGQAAKEFIAWLVKGRG (N-terminus assumed) [PES01]” gave a k a of 6900 M⁻¹ s⁻¹, a k d of 0.0182 s⁻¹ and a dissociation constant Kd of 2.66 µM.

At HSA, “{FITC-Ahx}-EYEEK(Stearoyl)YEGGGGSGGGGSFNPRH[Aib]EGTFTSDVSSYLEGQAAKEFIAWLVKGRG (N-terminus assumed) [PES15]” displayed a k a of 21800 M⁻¹ s⁻¹, a k d of 0.0112 s⁻¹ and a Kd of 0.512 µM. Further, the half-life at 1 mg L^−1 in data set [1] (human plasma with HSA) is 56.5 h. The half-life at 1 mg L^−1 in data set [1] (setting [2]) was 48.5 h.

On HSA, “{FITC-Ahx}-EYEEYK(Palmitoyl)EGGGGSGGGGSFNPRH[Aib]EGTFTSDVSSYLEGQAAKEFIAWLVKGRG (N-terminus assumed) [PES17]” registered a k a of 12000 M⁻¹ s⁻¹, a k d of 0.0627 s⁻¹ and a Kd of 5.21 µM.

Turning to “{FITC-Ahx}-EK(Myristoyl)YEEYEGGGGSGGGGSFNPRH[Aib]EGTFTSDVSSYLEGQAAKEFIAWLVKGRG (N-terminus assumed) [PES04]”, on HSA, the k a amounted to 1240 M⁻¹ s⁻¹, the k d stood at 0.0332 s⁻¹ and binding was put at a Kd of 26.7 µM.

At HSA, “{FITC-Ahx}-EYEEYK(Stearoyl)EGGGGSGGGGSFNPRH[Aib]EGTFTSDVSSYLEGQAAKEFIAWLVKGRG (N-terminus assumed) [PES18]” yielded a k a of 11400 M⁻¹ s⁻¹, a k d of 0.036 s⁻¹ and a Kd of 3.16 µM.

Turning to “{FITC-Ahx}-K(Stearoyl)EYEEYEGGGGSGGGGSFNPRH[Aib]EGTFTSDVSSYLEGQAAKEFIAWLVKGRG (N-terminus assumed) [PES03]”, on HSA, the k a is 12800 M⁻¹ s⁻¹, the k d turned out to be 0.0322 s⁻¹ and the Kd was 2.51 µM.

“{FITC-Ahx}-EYEEYEK(Myristoyl)GGGGSGGGGSFNPRH[Aib]EGTFTSDVSSYLEGQAAKEFIAWLVKGRG (N-terminus assumed) [PES19]”: on HSA, the k a is 2500 M⁻¹ s⁻¹, the k d was determined as 0.0222 s⁻¹ and the Kd was 8.73 µM.
